Assay outcomes: PubChem, Johns Hopkins Ion Channel Center
KCNQ1 act = human KCNQ1 channel potentiation or activation; hit rate 0.35% among 310,000; AID 2648; CHO-K1 KCNQ1, thallium flux FluxOR fluorescence; stronger effect = higher value; B-score at 10 µM; P51787;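 active = fluorescence ratio B-score, a plate-corrected score, at least three library SD, with initial intensity B-score within 5 SD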
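Material: CHO-K1 cells stably expressing KCNQ1. Medium: assay buffer for compound exposure, DMSO matched across wells. Reagent: K+/Tl+ depolarizing stimulus. Compound dosing: single-concentration screen. Times: 37 °C overnight plating, 90-min dark dye load, 20-min compound pretreatment. Technique: FluxOR Tl+ flux fluorescence.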
KCNK9 block = inhibitors of human KCNK9 two-pore domain potassium channel. B-score at 10 µM. HEK293 KCNK9, FluxOR thallium flux fluorescence; stronger effect = lower value. hit rate 1.2% among 310,000. Q9NPC2;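 active = ratio B-score over 3 SD below the library mean, with starting fluorescence within 5 SD of its mean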;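 also: negative B-score means less thallium flux so channel inhibition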
KCNK3 inh = human KCNK3 channel inhibition, primary screen; CHO-KCNK3 thallium flux, FluxOR fluorescence; stronger effect = lower value; B-score at 10 µM; hit rate 0.84% among 340,000;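 active = B-score under library mean minus 4 SD, starting fluorescence ratio at most library mean plus 5 SD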;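 also: more negative B-score means stronger inhibition of thallium flux through KCNK3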
Target sequence (O14649 whole entry, looked up): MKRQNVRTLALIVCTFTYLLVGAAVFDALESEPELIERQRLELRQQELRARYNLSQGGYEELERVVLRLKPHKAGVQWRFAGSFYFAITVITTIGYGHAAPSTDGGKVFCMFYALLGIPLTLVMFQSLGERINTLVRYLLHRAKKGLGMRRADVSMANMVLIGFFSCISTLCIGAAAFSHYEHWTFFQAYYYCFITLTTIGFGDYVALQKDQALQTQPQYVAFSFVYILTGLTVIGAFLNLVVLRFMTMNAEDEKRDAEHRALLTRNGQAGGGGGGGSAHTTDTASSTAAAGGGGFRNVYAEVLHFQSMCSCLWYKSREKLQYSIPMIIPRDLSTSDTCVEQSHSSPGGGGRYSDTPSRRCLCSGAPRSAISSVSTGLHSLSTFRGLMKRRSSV
hERG protect = hERG (human) protection from proarrhythmic block. AID 1511. hit rate 0.51% among 310,000. CHO-hERG, FluxOR thallium flux, dofetilide IC70 present. Q12809. activation (rescue from dofetilide block), less the hit threshold, % at 10 µM;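 active = activation above the mean of controls blocked by dofetilide plus 5 SD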;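 also: thallium influx through hERG after potassium depolarization seen as dye fluorescence rise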
KCNQ1 inh = blocks the human KCNQ1 potassium channel | AID 2642 | hit rate 1.3% among 310,000 | CHO-K1 KCNQ1, FluxOR thallium flux fluorescence; stronger effect = higher value | P51787 | B-score at 10 µM;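 active = compounds whose thallium flux B-score, printed positive for inhibition, exceeds three library SD while starting fluorescence stays within three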;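 also: channel opened by potassium depolarization with thallium stimulus after 20 min compound exposure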
KCNK3 confirm = human KCNK3 channel inhibition, confirmation assay; shares compounds with KCNK3 inh; CHO-KCNK3 thallium flux, FluxOR fluorescence; 0% buffer, 100% carvedilol maximal block; ratio percent of control, % at 10 µM; hit rate 99% among 2,400; AID 651638;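 active = ratio percent of control, averaged over triplicates, above buffer control mean plus 5 SD, cut at about 64% in these data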;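 also: ratio is the fluorescence rise from min to max over baseline after thallium stimulus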
KCNK3 uninduced = counter-screen for KCNK3 inhibitors: effect in non-induced cells. thallium flux ratio (lower = more inhibition) at 10 µM. hit rate 40% among 2,400. AID 651747. non-induced KCNK3 parental cells, FluxOR thallium flux; stronger effect = lower value. shares compounds with KCNK3 inh;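 active = thallium flux ratio, averaged over three wells, more than 5 SD below the buffer control mean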;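 also: host cells are CHO cells without KCNK3 induction; ratio is peak minus trough fluorescence over baseline then normalized to buffer controls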
Active calls of the source: *; i = inactive; nt = not tested or not shown. Rows were chosen to be rich in hits. Some 3.1% of all compounds tested hit in one or more screens of this group.

SMILES	KCNQ1 act	KCNK9 block	KCNK3 inh	hERG protect	KCNQ1 inh	KCNK3 confirm	KCNK3 uninduced
O=S(=O)(Nc1nc2ccccc2nc1N1CCc2ccccc2C1)c1ccc(Br)cc1	nt	nt	i	nt	nt	nt	nt
CCN(CC)c1ccc(C=Nc2ccccc2C)c(O)c1	i	i	i	-9	i	nt	nt
CCN(CC(=O)Nc1ccc2c(c1)OCCO2)CC(=O)Nc1ccc(C)c(S(=O)(=O)N(C)C)c1	nt	nt	i	nt	nt	nt	nt
Cc1ccc(C2=N/C(=C\c3ccc(F)cc3)C(=O)N2)cc1	nt	nt	i	nt	nt	nt	nt
COc1ccccc1NC(=O)c1ccc(NC(=O)COC(=O)C2CC2C)cc1 (stereo not given)	i	i	i	-5	i	nt	nt
COc1ccc(C)cc1NC(=O)c1sc2ncnc(N3CCN(c4ccccn4)CC3)c2c1C	i	i	-11*	-3	i	116*	i
O=[N+]([O-])c1ccc(C2=NN(CCO)C(=Nc3ccc(OC(F)(F)F)cc3)SC2)cc1	i	i	-10*	-9	i	131*	i
Fc1ccc(CNc2nc(-c3ccco3)cc(C(F)(F)F)n2)cc1	i	i	-9*	-33	i	136*	0.13*
C(=N\N(c1ccccc1)c1ccccc1)/c1ccccn1	i	i	-9.9*	-7	i	133*	0.12*
O=C(NC1CCCCCC1)c1ccc(CN2CCOCC2)cc1	i	i	i	-1	i	nt	nt
O=[N+]([O-])c1cccc(C2NCC(c3ccccc3Cl)c3c2[nH]c2ccccc32)c1 (stereo not given)	i	-8.1*	-9.5*	-14	7*	125*	0.14*
Cc1c(C(=O)NN)[nH]c2ccc([N+](=O)[O-])cc12	i	i	i	-7	i	nt	nt
CCN(CCCNC(=O)CNC(=O)c1nn(-c2ccc(OC)cc2)c(=O)c2ccccc12)c1cccc(C)c1	i	i	-12*	-7	i	117*	i
Cc1ccccc1C(=O)N1CCC(C(=O)Nc2ccccc2N2CCCC2)CC1	i	i	i	-11	i	nt	nt
O=[N+]([O-])c1cccc(CSc2ncnc3ccccc23)c1	i	i	-9.6*	-14	i	84*	i
Cc1ccc(NC(=O)CN2C(=O)NC(C)(c3ccccc3)C2=O)c(C)c1 (stereo not given)	i	i	-11*	-1	i	85*	i
CCOn1c(=O)c(-c2cccc(Br)c2)[n+]([O-])c2ccccc21	i	i	i	-9	i	nt	nt
COC(=O)c1ccc2c(c1)C(C)(C)C(/C=C/c1ccc(OC)c(OC)c1OC)=[N+]2C	i	i	-12*	-28	7*	117*	0.09*
CCOC(=O)c1cc(C#N)c(N2CCN(c3ccccn3)CC2)nc1-c1ccccc1	i	i	-9.4*	-4	i	99*	i
CN(c1ccccc1)S(=O)(=O)c1ccc(NC(=O)c2nc(S(C)(=O)=O)ncc2Cl)cc1	i	i	-9*	-20	i	106*	0.15*
CCCCC(Sc1nc(C)c(Cc2ccccc2)c(=O)[nH]1)C(=O)O (stereo not given)	i	i	-9*	-5	i	0	i
C/C(=N\NC(=O)C1(C)CC1(Br)Br)c1cccc(NC(=O)c2ccc(C)o2)c1 (stereo not given)	i	i	-9.6*	-14	i	108*	0.14*
O=C(Nc1ccc(Cl)cc1)c1cc(Br)ccc1OCC(=O)N1CCOCC1	i	i	-10*	-3	i	112*	i
COc1ccc(C)cc1-n1c(SCC(=O)Nc2cc(C)on2)nc2sc(C)c(C)c2c1=O	i	i	-11*	-8	i	128*	i
CCc1ccc2c(c1)C1(NN=C(c3ccc(C)cc3)S1)C(=O)N2 (stereo not given)	i	i	-8.7*	-23	7*	106*	0.11*
SMILES	KCNQ1 act	KCNK9 block	KCNK3 inh	hERG protect	KCNQ1 inh	KCNK3 confirm	KCNK3 uninduced
COc1cccc(-c2ocnc2C(=O)Nc2ccc(N3CCOCC3)cc2N2CCOCC2)c1	i	i	i	-7	i	nt	nt
Cc1ccc(C)c(N2CCN(S(=O)(=O)c3ccc4c(c3)NC(=O)CS4)CC2)c1	i	i	-9.4*	-1	i	85*	i
O=C(O)c1ccc(NC(=S)NC(=O)c2ccc3ccccc3c2)cc1	i	i	i	-3	i	nt	nt
Cc1cccc(C(=O)NN/C=C/C(=O)c2ccccc2)c1	i	i	-9.1*	-6	i	100*	i
Cc1cc(C)cc(NC(=O)C(NCC2CCCO2)c2ccccc2)c1 (stereo not given)	i	i	i	-6	i	nt	nt
O=C(Nc1ccc2c(c1)Cc1ccccc1-2)c1ccccc1F	i	i	i	-3	i	nt	nt
CCN(C(=O)CSc1nc2ccccc2c(=O)n1Cc1ccc(C)cc1)C1CCS(=O)(=O)C1 (stereo not given)	i	i	-9.5*	-12	i	97*	i
CCOC(=O)C1(CCOc2ccccc2)CCN(Cc2nccn2CC)CC1	i	i	i	-4	i	nt	nt
Oc1[nH]c2ccc(Br)cc2c1N=NC(=S)Nc1ccc(F)cc1	i	i	i	-13	i	nt	nt
CCc1cc2c(=O)n(Cc3ccco3)c(SCC(=O)NCC3CCCO3)nc2s1 (stereo not given)	i	i	i	-5	i	nt	nt
COc1cccc(/C=C2\SC(=O)N(CCC(=O)N3CCCCC3CCO)C2=O)c1 (stereo not given)	i	i	-11*	-12	i	78*	i
Cc1cccc(C)c1NC(=O)CN1CCN(C(=O)c2ccc(OCc3cn4ccccc4n3)cc2)CC1	nt	nt	i	nt	nt	nt	nt
COc1ccc(NS(=O)(=O)c2ccc3nc(COc4ccc5ccccc5c4)[nH]c3c2)cc1	i	i	i	-8	i	nt	nt
O=C(CSc1nc2ccccc2c(=O)n1-c1ccccc1)N/N=C/C=C/c1ccccc1[N+](=O)[O-]	i	i	-9.1*	-16	i	100*	i
COc1ccc(Cl)cc1NC(=O)CN(C)C(=O)c1sc2ccccc2c1Cl	nt	nt	-12*	nt	nt	112*	i
Oc1ccccc1-c1nc(N2CCN(Cc3ccccc3)CC2)c2ccccc2n1	i	-7.1*	-12*	-4	i	100*	i
CCc1cc2c(=O)n(Cc3ccco3)c(SCC(=O)N(C)C3CCS(=O)(=O)C3)nc2s1 (stereo not given)	i	i	-9.9*	-17	i	100*	i
O=C(Nc1nnc(Cc2ccccc2)s1)c1ccco1	i	i	i	1	i	nt	nt
O=C(Cc1ccccc1F)Nc1nc(-c2ccc(F)cc2)cs1	i	i	-11*	-5	i	126*	i
N#Cc1cc2c(nc1SCC(O)CS(=O)(=O)Cc1ccc(Cl)cc1)CCCC2 (stereo not given)	i	i	-11*	-3	i	109*	0.15*
COc1cc(C(=O)Nc2cccc(-c3nnc(-c4ccco4)o3)c2)ccc1OC(C)=O	i	i	-9.5*	-14	i	113*	i
